Compound activity deposited in PubChem by several laboratories.
Only some compounds are listed: those with a hit (about 3.7% of all), similar ones and a draw of the others.
proCasp3 act: activators of human procaspase-3 D3A mutant, primary screen, biochemical, absorbance, PC-3 D3A mutant, single concentration | recombinant procaspase-3 D3A, Ac-DEVD-pNA absorbance 405 nm | activation, % at 8.5 µM | 330,000 compounds, 0.11% hits;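 active = activation above the mean of all tested compounds plus 3 SD, cut at about 21% in these data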;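 also: 0% = DMSO alone and 100% = DMSO wells spiked with extra 5 µM PC-3 D3A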
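System: Procaspase-3 D3A mutant. Medium: Zinc-free 300 mM NaCl, 50 mM HEPES, 0.01% Triton X-100. Schedule: 1 h preincubation plus 2 h reaction at 25 °C. Measured by: 405 nm absorbance of p-nitroaniline, reads at 0 and 120 min. Read-out: percent activation relative to control range.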
procasp7 counter: procaspase-7 activators, primary screen, counter-screen for procaspase-3 activator project, biochemical, absorbance, HTS, human; activation, % at 8.5 µM; AID 463210, 2010; Caspase-7 (Homo sapiens), P55210; recombinant procaspase-7, Ac-DEVD-pNA absorbance 405 nm; D23A/D198A/D206A triple mutant, cannot self-cleave; scale: DMSO 0, 5 µM enzyme 100; 330,000 compounds, 0.093% hits;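 active = percent activation above the screen-wide mean plus 3 SD, cut at about 25% in these data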
Target sequence (P55210 whole entry D23A/D198A/D206A): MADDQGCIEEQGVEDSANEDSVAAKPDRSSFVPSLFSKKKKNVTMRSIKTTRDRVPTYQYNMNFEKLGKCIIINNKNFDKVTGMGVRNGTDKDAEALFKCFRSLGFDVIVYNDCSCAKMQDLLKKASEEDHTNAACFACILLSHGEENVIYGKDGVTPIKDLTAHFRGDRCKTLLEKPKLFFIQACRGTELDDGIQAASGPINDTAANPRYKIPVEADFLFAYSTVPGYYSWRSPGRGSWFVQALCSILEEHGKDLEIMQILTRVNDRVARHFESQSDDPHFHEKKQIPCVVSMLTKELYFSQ
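Detection: p-Nitroaniline absorbance at 405 nm, read at 0 and 120 min; system: Uncleavable procaspase-7 mutant enzyme; evaluation: % activation from two-timepoint absorbance difference, scaled to controls; times: 1 h enzyme–compound preincubation and 2 h substrate reaction, both 25 °C; buffer or medium: Zinc-free HEPES pH 7.4 with 300 mM NaCl, 0.01% Triton X-100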
MPTP inh: mitochondrial permeability transition pore inhibitors, primary screen, biochemical, isolated mouse mitochondria, absorbance | Ca2+ swelling absorbance, 30 min | inhibition, % at 10 µM | 360,000 compounds, 1.4% hits | AID 602449, 2012;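 active = inhibition of 50% or more, scaled per plate between neutral and stimulator controls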;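 also: 0% = DMSO wells given calcium and 100% = 1 mM EGTA wells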
GRIN3A LBD mod: binders of NR3A ligand-binding domain, primary screen, biophysical, differential scanning fluorimetry, uHTS. NR3A LBD differential scanning fluorimetry, Tm shift; 0% = protein alone, 100% = glycine-bound protein. Tm shift relative to glycine control, % at 25 µM. 340,000 compounds, 2.5% hits;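 active = melting temperature shift of at least 10% of the positive control shift, at one fixed dose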
aDG glyco up: activators of alpha-DG glycosylation, primary screen, uHTS, Pro5-aDG cells, AlphaScreen. alpha-DG glycosylation AlphaScreen (IIH6); 0% Pro5, 100% B10-LARGE cell signal. activation, % at 10 µM. 360,000 compounds, 0.22% hits. AID 624168, 2012;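 active = activation of at least 8% versus controls, or a plate z-score of at least 8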;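 also: Pro5 are CHO cells carrying HIG-tagged alpha-DG that lacks glycosylation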
Starred values were filed as active, the others as inactive.

What do the screens show for `CCc1ccc(NC(=O)COc2ccc(/C=C(/C#N)c3nc4ccccc4[nH]3)cc2OC)cc1`?
proCasp3 act: -11.9; procasp7 counter: -4.6; MPTP inh: 5.8; GRIN3A LBD mod: 30.0*; aDG glyco up: 0.0

What do the screens show for `O=C(N/N=C/c1cc2c(cc1Cl)OCO2)c1cc(-c2ccccc2)n[nH]1`?
proCasp3 act: -0.4; procasp7 counter: 4.5; MPTP inh: 1.5; GRIN3A LBD mod: 32.4*; aDG glyco up: 0.2

What do the screens show for `CCc1cccc2c(C(=O)COC(=O)c3ccc([N+](=O)[O-])s3)c[nH]c12`?
proCasp3 act: 4.4; procasp7 counter: 1.5; MPTP inh: 1.8; GRIN3A LBD mod: 10.5*; aDG glyco up: 0.1

How did C[C@H](CO)N1C[C@H](C)[C@@H](CN(C)S(=O)(=O)c2cccs2)Oc2c(NS(=O)(=O)c3ccc(F)cc3)cccc2C1=O do in these assays?
proCasp3 act: 4.8; procasp7 counter: 7.8; MPTP inh: 0.8; GRIN3A LBD mod: -0.5; aDG glyco up: -0.2

How did Cc1noc(C)c1S(=O)(=O)N1CCC(C(=O)NCCc2ccc(S(N)(=O)=O)cc2)CC1 do in these assays?
proCasp3 act: 1.1; procasp7 counter: 9.9; MPTP inh: -1.0; GRIN3A LBD mod: 11.0*; aDG glyco up: 0.2

Results for O=C(CSc1ccccc1)Nc1ccc(C(=O)Nc2ccc(O)cc2)cc1 ?
MPTP inh: 0.2; GRIN3A LBD mod: 25.1*; aDG glyco up: 0.5

Results for CC1(C)CC[C@]2(C(=O)O)CC[C@]3(CO)C(=CCC4[C@@]5(C)C[C@H](O)[C@H](O)[C@@](C)(C(=O)O)C5CC[C@]43C)[C@@H]2C1 (stereo partly specified) ?
proCasp3 act: 0.2; procasp7 counter: 11.6; MPTP inh: 0.0; GRIN3A LBD mod: 14.3*; aDG glyco up: -0.3

What do the screens show for `COc1cc2c(cc1OC)C(C)N(C(=O)c1cc(C)on1)CC2` (stereo unspecified)?
proCasp3 act: 4.4; procasp7 counter: -2.5; MPTP inh: -1.3; GRIN3A LBD mod: 13.0*; aDG glyco up: -0.2

What do the screens show for `CCOC(=O)C(=O)Nc1ccccc1C(=O)NCc1ccccc1`?
proCasp3 act: -1.8; procasp7 counter: 6.2; MPTP inh: 3.6; GRIN3A LBD mod: -0.8; aDG glyco up: 0.1

Results for Cc1ccc(NC(=O)c2nc[nH]c2C(=O)NC2CCN(C(=O)OC(C)(C)C)CC2)cc1 ?
proCasp3 act: 8.4; procasp7 counter: 8.2; MPTP inh: -0.3; GRIN3A LBD mod: 23.4*; aDG glyco up: -0.1

Results for c1ccc2cc(N3CCCCC3)ccc2c1 ?
MPTP inh: -1.7; GRIN3A LBD mod: -8.7; aDG glyco up: -0.1

How did COc1ccc(CNC(=O)C[C@H]2C[C@H](C(=O)N3CCOCC3)[C@@]3(CCC4CCCC4)c4[nH]c5cc(CCC(=O)N(C)C)ccc5c4CCN3C2=O)cc1OC do in these assays?
proCasp3 act: 7.0; procasp7 counter: -2.4; MPTP inh: -3.3; GRIN3A LBD mod: 0.8; aDG glyco up: 0.1

How did O=C(CC[C@H]1O[C@@H](n2ccc(=O)[nH]c2=O)[C@H](O)[C@@H]1O)N[C@H](Cc1ccccc1)C(=O)NCCCc1ccccc1 do in these assays?
MPTP inh: 0.9; aDG glyco up: -0.4

Results for COc1cc2cc(C(=O)N/N=C/c3ccc(F)cc3)[nH]c2cc1OC ?
proCasp3 act: 4.9; procasp7 counter: 6.2; MPTP inh: 1.4; GRIN3A LBD mod: 13.1*; aDG glyco up: -0.1

What do the screens show for `O=c1cc(-c2ccc(O)c(O)c2)oc2cc(O)c([C@@H]3O[C@H](CO)[C@@H](O)[C@H](O)[C@H]3O)c(O)c12`?
proCasp3 act: 4.5; procasp7 counter: -2.3; MPTP inh: 0.4; GRIN3A LBD mod: 18.5*; aDG glyco up: 0.2

How did C/C(=N\Nc1nc2ccccc2s1)c1ccc(Br)s1 do in these assays?
proCasp3 act: 0.9; procasp7 counter: 4.6; MPTP inh: 10.6; GRIN3A LBD mod: 22.6*; aDG glyco up: 0.0

How did N#C/C(=C\c1cn(-c2ccccc2)nc1-c1cccnc1)c1nnc2n1CCCCC2 do in these assays?
proCasp3 act: -4.7; procasp7 counter: 4.7; MPTP inh: 2.4; GRIN3A LBD mod: -6.8; aDG glyco up: 0.2
